Measurements from different studies.
Each line is one published result; the experiments were not run side by side.
Target: Cyclin-dependent kinase 11B (CDK11B, Homo sapiens, UniProt P21127)
Method: competition with immobilised ligand

`O=C(NC[C@@H]1[C@H]2CN(C(=O)OCc3cc(C(F)(F)F)cc(C(F)(F)F)c3)C[C@@H]12)c1ccc2[nH]nnc2c1` has a remaining binding of 100% (cell-free assay; 1 µM).
For `O=C(c1ccc(Nc2ncc(Cl)c(-c3cc4ccccc4s3)n2)cc1)N1CCC(N2CCCC2)CC1`, the remaining binding was 80% (binding; 1 µM).
With `CN(CCCC(F)(F)F)c1nccc(-c2cnn3ncccc23)n1` the remaining binding was 94% (binding; 1 µM).
For `O=C(c1ccc(Nc2ncc(Cl)c(-c3ccc(Cl)s3)n2)cc1)N1CCC(N2CCCC2)CC1`, the remaining binding was 46% (binding; 1 µM).
For `CC1CCCN1c1nccc(-c2cnn3ncccc23)n1` (stereo not drawn), the remaining binding was 100% (binding; 1 µM).
For `CNC(=O)[C@@H]1CC[C@@H](n2c(-c3ccc4cnccc4c3)nc3ccc(C(=O)NCc4cccc(C(N)=O)c4)cc32)C1`, the remaining binding was 100% (binding; 1 µM).
`CN(C)c1nccc(-c2cnn3ncccc23)n1` has a remaining binding of 100% (binding; 1 µM).
`CO[C@H]1CC[C@H](CNc2ccc(S(=O)(=O)NC(=O)c3ccc(N4CCN(CC5=C(c6ccc(Cl)cc6)CC(C)(C)CC5)CC4)cc3Oc3cnc4[nH]ccc4c3)cc2[N+](=O)[O-])CC1` gave a remaining binding of 98% (cell-free assay; 1 µM).
`Cc1cnc(Nc2ccc(C(=O)N3CCC(N4CCCC4)CC3)cc2)nc1-c1cc2ccccc2s1` gave a remaining binding of 100% (binding; 1 µM).
`CNCc1ccccc1-c1csc([C@H](C)Nc2nc(C)nc3cc(OC)c(OC)cc23)c1` gave a remaining binding of 100% (cell-free assay; 1 µM).
`Nc1ncc2c(n1)-c1c([nH]c3ccc(C#CC4CC4)cc13)CCCC2` gave a remaining binding of 91% (binding; 1 µM).
For `CN(C)C(=O)Cn1cc(-c2nc([C@@](C)(c3ccc(-c4cnc(N)nc4)cc3)C3CC3)no2)cn1`, the remaining binding was 79% (cell-free assay; 1 µM).
`CCN1CCN(Cc2ccc(C(=O)Nc3ccc(C)c(Oc4ccc5c(c4)CC(=O)N5)c3)cc2C(F)(F)F)CC1` gave a remaining binding of 100% (binding; 1 µM).
With `Cc1cnn2ncc(-c3ccnc(N(C)C)n3)c2c1` the remaining binding was 95% (binding; 1 µM).
With `FC(F)(F)Oc1cccc(-c2cnc3ccc(-c4ccncc4)nn23)c1` the remaining binding was 100% (cell-free assay; 5 µM).
The remaining binding of `CC1=C(C#N)C(c2ccc3c(c2)c(NC(=O)c2ccccc2C)nn3C)C(C#N)=C(C)N1` is reported as 100% (cell-free assay; 1 µM).
`C[C@H]1CCN(c2nccc(-c3cnn4ncccc34)n2)C1` has a remaining binding of 90% (binding; 1 µM).
For `Cc1nc(Cc2cccc(C(F)(F)F)c2)sc1-c1ccc(C(N)=O)nc1`, the remaining binding was 97% (cell-free assay; 1 µM).
For `C[C@@H](c1ccc(-n2cnc3c(N)ncnc32)cc1)N1CCc2nn(C)c(Cc3ccccc3)c2C1=O`, the remaining binding was 86% (binding; 0.1 µM).
With `N[C@@H]1CCN(c2nccc(-c3cnn4ncccc34)n2)C1` the remaining binding was 100% (binding; 1 µM).
`O=C(NCC1CCOCC1)c1n[nH]cc1NC(=O)c1c(F)cccc1F` gave a remaining binding of 96% (binding; 1 µM).
